Test results as given in ChEMBL document CHEMBL4627265, “Optimization of 8-oxoadenines with toll-like-receptor 7 and 8 activity” (Bioorg Med Chem Lett, 2020).
Calls of active or inactive are those of the source. The rule behind the calls is not given here.

What was measured:
[1] = target: T1, Toll-like receptor 9 (Homo sapiens) (UniProt Q9NR96); experiment: Agonist activity at human TLR9 expressed in HEK293 cells by SEAP reporter gene assay; type: cell-based
T1 sequence (whole entry): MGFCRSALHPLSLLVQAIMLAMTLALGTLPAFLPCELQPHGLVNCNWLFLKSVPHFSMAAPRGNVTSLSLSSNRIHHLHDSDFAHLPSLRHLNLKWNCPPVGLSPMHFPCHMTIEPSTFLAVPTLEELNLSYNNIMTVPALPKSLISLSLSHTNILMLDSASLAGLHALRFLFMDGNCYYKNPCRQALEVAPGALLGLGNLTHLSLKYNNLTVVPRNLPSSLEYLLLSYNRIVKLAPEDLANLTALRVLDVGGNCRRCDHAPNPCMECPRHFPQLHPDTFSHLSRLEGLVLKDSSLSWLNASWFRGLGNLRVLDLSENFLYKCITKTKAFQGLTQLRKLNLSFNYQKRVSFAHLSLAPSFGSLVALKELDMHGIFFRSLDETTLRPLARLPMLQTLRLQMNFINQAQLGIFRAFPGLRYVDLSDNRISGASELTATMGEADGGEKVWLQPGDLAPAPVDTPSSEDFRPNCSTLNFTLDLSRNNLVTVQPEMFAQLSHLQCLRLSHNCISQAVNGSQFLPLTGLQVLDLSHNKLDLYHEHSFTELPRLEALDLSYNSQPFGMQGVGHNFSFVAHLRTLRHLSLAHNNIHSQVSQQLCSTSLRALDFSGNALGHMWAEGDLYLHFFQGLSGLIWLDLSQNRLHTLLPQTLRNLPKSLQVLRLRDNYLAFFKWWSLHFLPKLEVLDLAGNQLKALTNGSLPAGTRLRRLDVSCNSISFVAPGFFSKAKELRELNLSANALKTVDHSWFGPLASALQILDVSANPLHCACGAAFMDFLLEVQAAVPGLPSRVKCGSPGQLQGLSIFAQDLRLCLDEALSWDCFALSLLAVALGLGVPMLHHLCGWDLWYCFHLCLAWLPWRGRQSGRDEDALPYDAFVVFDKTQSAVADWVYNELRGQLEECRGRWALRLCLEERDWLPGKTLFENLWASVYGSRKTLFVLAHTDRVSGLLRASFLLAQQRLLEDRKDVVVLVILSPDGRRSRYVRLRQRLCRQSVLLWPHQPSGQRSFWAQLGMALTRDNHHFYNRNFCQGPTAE

Toll-like receptor 7 = target: T2, Toll-like receptor 7 (Homo sapiens, UniProt Q9NYK1); experiment: Agonist activity at human TLR7 expressed in HEK293 cells assessed as induction of NFKappaB activity after 24 hrs by SEAP reporter gene assay; type: cell-based
T2 sequence (Q9NYK1 whole entry): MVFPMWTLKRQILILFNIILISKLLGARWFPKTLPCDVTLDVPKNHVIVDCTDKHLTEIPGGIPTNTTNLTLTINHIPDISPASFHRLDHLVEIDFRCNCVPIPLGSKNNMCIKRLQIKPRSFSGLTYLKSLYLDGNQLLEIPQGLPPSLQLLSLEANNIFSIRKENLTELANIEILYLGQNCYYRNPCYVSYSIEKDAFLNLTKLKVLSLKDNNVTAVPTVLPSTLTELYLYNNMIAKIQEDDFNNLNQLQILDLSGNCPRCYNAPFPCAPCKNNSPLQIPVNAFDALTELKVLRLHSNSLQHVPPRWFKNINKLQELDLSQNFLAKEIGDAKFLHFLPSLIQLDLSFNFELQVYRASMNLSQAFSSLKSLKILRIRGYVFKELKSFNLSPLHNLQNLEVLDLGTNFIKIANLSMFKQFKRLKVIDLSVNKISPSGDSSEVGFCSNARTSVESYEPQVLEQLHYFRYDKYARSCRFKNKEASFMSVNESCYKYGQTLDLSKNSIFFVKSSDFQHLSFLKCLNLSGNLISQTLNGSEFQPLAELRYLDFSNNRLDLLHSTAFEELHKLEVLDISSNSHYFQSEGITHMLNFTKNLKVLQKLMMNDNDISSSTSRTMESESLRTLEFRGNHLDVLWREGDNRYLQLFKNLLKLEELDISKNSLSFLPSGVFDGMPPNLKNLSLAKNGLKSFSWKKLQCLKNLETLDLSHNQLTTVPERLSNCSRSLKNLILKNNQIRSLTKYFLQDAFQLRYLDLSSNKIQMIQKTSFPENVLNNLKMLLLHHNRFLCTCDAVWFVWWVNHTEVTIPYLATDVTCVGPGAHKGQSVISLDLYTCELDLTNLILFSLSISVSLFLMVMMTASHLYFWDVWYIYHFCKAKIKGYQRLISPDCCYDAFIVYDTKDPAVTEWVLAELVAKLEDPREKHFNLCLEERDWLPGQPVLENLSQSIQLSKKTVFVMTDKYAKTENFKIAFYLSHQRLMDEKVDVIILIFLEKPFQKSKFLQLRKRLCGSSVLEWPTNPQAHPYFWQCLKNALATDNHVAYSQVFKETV
Procedure, shortened: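 HEK293 cells stably transfected with hTLR7 or hTLR8 plus an NFκB-driven SEAP reporter, treated 24 h with compound over a μM range; SEAP secretion read out. EC50 as mean ± SD of three (TLR7) or four (TLR8) independent experiments.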

Activity [1]: inactive
EC50 (Toll-like receptor 7): > 500 µM
Structure (SMILES): Nc1nc(OCCCCO)nc2c1[nH]c(=O)n2CC1CCNCC1
